According to ChEMBL document CHEMBL1806466, “2-Amino-4-methyl-5-phenylethyl substituted-7-N-benzyl-pyrrolo[2,3-d]pyrimidines as novel antitumor antimitotic agents that also reverse tumor resistance” (Bioorg Med Chem, 2011):
Calls of active or inactive are those of the source. The rule behind the calls is not given here.

How the values were obtained:
[1] = Cytotoxic activity against Pgp-deficient human MCF7/VP cells expressing MRP1 after 48 hrs by sulforhodamine B assay; format: functional, cell-based
Procedure, shortened: (§1)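 Cells plated at ~15% confluency and allowed 24 h to attach, then exposed to varying test concentrations for 48 h. Survival by SRB binding, reported as % decrease in binding versus ethanol solvent controls, mean of three wells. For NCI/ADR, exposure with 0 or 50 nM vinblastine; for MCF-7/VP, with 0 or 1 nM vincristine.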

NCI/ADR = experiment: Reversal of Pgp-mediated multidrug resistance in human NCI/ADR cells assessed as enhancement of cytotoxicity of vinblastine after 48 hrs by sulforhodamine B assay; format: cell-based
Procedure, shortened: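 NCI/ADR cells plated at ~15% confluency and allowed 24 h to attach. […] Survival by SRB binding, each value the mean of three wells, with ethanol solvent controls. Pgp Antagonism Score = % survival without vinblastine / % survival with vinblastine.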

[2] = target: Multidrug resistance-associated protein 1 (Homo sapiens, UniProt P33527); experiment: Reversal of MRP1-mediated multidrug resistance in human MCF7/VP cells assessed as enhancement of cytotoxicity of vincristine after 48 hrs by sulforhodamine B assay; format: cell-based
Procedure, shortened: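 MCF-7/VP cells plated at ~15% confluency and allowed 24 h to attach. […] Survival by SRB binding. MRP1 Antagonism Score = % survival without vincristine / % survival with vincristine.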

MOLT-4 = experiment: Antitumor activity against human MOLT4 cells after 48 hrs by sulforhodamine B assay; format: functional; details: MOLT-4, 48 h
Procedure, shortened: (§2)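 NCI-60 screen, suspension lines: grown in RPMI 1640 with 5% FBS and 2 mM L-glutamine. Seeded at 5,000–40,000 cells/well and preincubated 24 h at 37 °C, 5% CO2, with time-zero plates fixed. Five concentrations (10-fold or half-log) given for 48 h. Settled cells fixed with 80% TCA (16% final), then SRB-stained and read at 515 nm. GI50 is from the net growth relative to time zero and control.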

RPMI-8226 = experiment: Antitumor activity against human RPMI8226 cells after 48 hrs by sulforhodamine B assay; format: functional; details: RPMI-8226, 48 h; procedure, shortened: as §2
A549 = experiment: Antitumor activity against human A549 cells after 48 hrs by sulforhodamine B assay; format: functional; details: A549, 48 h
Procedure, shortened: (§3)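 NCI-60 screen, adherent lines: grown in RPMI 1640 with 5% FBS and 2 mM L-glutamine. Seeded at 5,000–40,000 cells/well by doubling time and preincubated 24 h at 37 °C, 5% CO2, with time-zero plates TCA-fixed. Five concentrations (10-fold or half-log) given for 48 h. Fixed with cold TCA (10% final), then SRB-stained and read at A515. GI50 is 50% reduction of net protein increase versus control.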

EKVX = experiment: Antitumor activity against human EKVX cells after 48 hrs by sulforhodamine B assay; format: functional; procedure, shortened: as §3
NCI-H322M = experiment: Antitumor activity against human NCI-H322M cells after 48 hrs by sulforhodamine B assay; format: functional; procedure, shortened: as §3
NCI-H522 = experiment: Antitumor activity against human NCI-H522 cells after 48 hrs by sulforhodamine B assay; format: functional; details: NCI-H522, 48 h; procedure, shortened: as §3
HCC 2998 = experiment: Antitumor activity against human HCC2998 cells after 48 hrs by sulforhodamine B assay; format: functional; details: HCC 2998, 48 h; procedure, shortened: as §3
KM12 = experiment: Antitumor activity against human KM12 cells after 48 hrs by sulforhodamine B assay; format: functional; details: KM12, 48 h; procedure, shortened: as §3
SW-620 = experiment: Antitumor activity against human SW620 cells after 48 hrs by sulforhodamine B assay; format: functional; details: SW-620, 48 h; procedure, shortened: as §3
SF-268 = experiment: Antitumor activity against human SF268 cells after 48 hrs by sulforhodamine B assay; format: functional; details: SF-268, 48 h; procedure, shortened: as §3
SF-539 = experiment: Antitumor activity against human SF539 cells after 48 hrs by sulforhodamine B assay; format: functional; details: SF-539, 48 h; procedure, shortened: as §3
SNB-75 = experiment: Antitumor activity against human SNB75 cells after 48 hrs by sulforhodamine B assay; format: functional; details: SNB-75, 48 h; procedure, shortened: as §3
U-251 = experiment: Antitumor activity against human U251 cells after 48 hrs by sulforhodamine B assay; format: functional; details: U-251, 48 h
Procedure, shortened: (§4)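 NCI-60 panel lines grown in RPMI 1640 with 5% FBS and 2 mM L-glutamine. Cells plated at 5,000–40,000/well by doubling time, given 24 h before drug, then exposed to five concentrations for 48 h at 37 °C. Time-zero plates fixed with TCA. Cells fixed with TCA, stained with 0.4% SRB, read at 515 nm. GI50 = 50% reduction in net protein increase versus control.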

LOX IMVI = experiment: Antitumor activity against human LOXIMVI cells after 48 hrs by sulforhodamine B assay; format: functional; procedure, shortened: as §3
SK-MEL-2 = experiment: Antitumor activity against human SK-MEL-2 cells after 48 hrs by sulforhodamine B assay; format: functional; details: SK-MEL-2, 48 h; procedure, shortened: as §3
SK-MEL-28 = experiment: Antitumor activity against human SK-MEL-28 cells after 48 hrs by sulforhodamine B assay; format: functional; details: SK-MEL-28, 48 h; procedure, shortened: as §3
SK-MEL-5 = experiment: Antitumor activity against human SK-MEL-5 cells after 48 hrs by sulforhodamine B assay; format: functional; details: SK-MEL-5, 48 h; procedure, shortened: as §3
OVCAR-3 = experiment: Antitumor activity against human OVCAR3 cells after 48 hrs by sulforhodamine B assay; format: functional; details: OVCAR-3, 48 h; procedure, shortened: as §3
OVCAR-4 = experiment: Antitumor activity against human OVCAR4 cells after 48 hrs by sulforhodamine B assay; format: functional; details: OVCAR-4, 48 h; procedure, shortened: as §3
OVCAR-5 = experiment: Antitumor activity against human OVCAR5 cells after 48 hrs by sulforhodamine B assay; format: functional; details: OVCAR-5, 48 h; procedure, shortened: as §3
OVCAR-8 = experiment: Antitumor activity against human OVCAR8 cells after 48 hrs by sulforhodamine B assay; format: functional; details: OVCAR-8, 48 h; procedure, shortened: as §3
A498 = experiment: Antitumor activity against human A498 cells after 48 hrs by sulforhodamine B assay; format: functional; details: A498, 48 h; procedure, shortened: as §3
TK-10 = experiment: Antitumor activity against human TK10 cells after 48 hrs by sulforhodamine B assay; format: functional; details: TK-10, 48 h; procedure, shortened: as §4
UO-31 = experiment: Antitumor activity against human UO31 cells after 48 hrs by sulforhodamine B assay; format: functional; details: UO-31, 48 h; procedure, shortened: as §4
MCF7 [3] = experiment: Antitumor activity against human MCF7 cells after 48 hrs by sulforhodamine B assay; format: functional; details: MCF7, 48 h; procedure, shortened: as §3
NCI/ADR-RES = experiment: Antitumor activity against human NCI/ADR-RES cells after 48 hrs by sulforhodamine B assay; format: functional; procedure, shortened: as §3
MDA-MB-435 = experiment: Antitumor activity against human MDA-MB-435 cells after 48 hrs by sulforhodamine B assay; format: functional; details: MDA-MB-435, 48 h; procedure, shortened: as §3
T47D = experiment: Antitumor activity against human T47D cells after 48 hrs by sulforhodamine B assay; format: functional; procedure, shortened: as §4
[4] = Cytotoxic activity against drug-resistant […]-deficient human NCI/ADR cells expressing Pgp after 48 hrs by sulforhodamine B assay; format: functional, cell-based; details: NCI/ADR-RES; procedure, shortened: as §1
MCF7 [5] = experiment: Cytotoxic activity against drug-sensitive Pgp-, MRP1-deficient human MCF7 cells after 48 hrs by sulforhodamine B assay; details: MCF7, 48 h
MCF7 [6] = experiment: Resistance factor, ratio of IC50 for Pgp-deficient human MCF7/VP cells expressing MRP1 in absence of vincristine to IC50 for drug sensitive human MCF7 cells in presence of 1 nM vincristine

Sequence of Multidrug resistance-associated protein 1 (P33527 whole entry): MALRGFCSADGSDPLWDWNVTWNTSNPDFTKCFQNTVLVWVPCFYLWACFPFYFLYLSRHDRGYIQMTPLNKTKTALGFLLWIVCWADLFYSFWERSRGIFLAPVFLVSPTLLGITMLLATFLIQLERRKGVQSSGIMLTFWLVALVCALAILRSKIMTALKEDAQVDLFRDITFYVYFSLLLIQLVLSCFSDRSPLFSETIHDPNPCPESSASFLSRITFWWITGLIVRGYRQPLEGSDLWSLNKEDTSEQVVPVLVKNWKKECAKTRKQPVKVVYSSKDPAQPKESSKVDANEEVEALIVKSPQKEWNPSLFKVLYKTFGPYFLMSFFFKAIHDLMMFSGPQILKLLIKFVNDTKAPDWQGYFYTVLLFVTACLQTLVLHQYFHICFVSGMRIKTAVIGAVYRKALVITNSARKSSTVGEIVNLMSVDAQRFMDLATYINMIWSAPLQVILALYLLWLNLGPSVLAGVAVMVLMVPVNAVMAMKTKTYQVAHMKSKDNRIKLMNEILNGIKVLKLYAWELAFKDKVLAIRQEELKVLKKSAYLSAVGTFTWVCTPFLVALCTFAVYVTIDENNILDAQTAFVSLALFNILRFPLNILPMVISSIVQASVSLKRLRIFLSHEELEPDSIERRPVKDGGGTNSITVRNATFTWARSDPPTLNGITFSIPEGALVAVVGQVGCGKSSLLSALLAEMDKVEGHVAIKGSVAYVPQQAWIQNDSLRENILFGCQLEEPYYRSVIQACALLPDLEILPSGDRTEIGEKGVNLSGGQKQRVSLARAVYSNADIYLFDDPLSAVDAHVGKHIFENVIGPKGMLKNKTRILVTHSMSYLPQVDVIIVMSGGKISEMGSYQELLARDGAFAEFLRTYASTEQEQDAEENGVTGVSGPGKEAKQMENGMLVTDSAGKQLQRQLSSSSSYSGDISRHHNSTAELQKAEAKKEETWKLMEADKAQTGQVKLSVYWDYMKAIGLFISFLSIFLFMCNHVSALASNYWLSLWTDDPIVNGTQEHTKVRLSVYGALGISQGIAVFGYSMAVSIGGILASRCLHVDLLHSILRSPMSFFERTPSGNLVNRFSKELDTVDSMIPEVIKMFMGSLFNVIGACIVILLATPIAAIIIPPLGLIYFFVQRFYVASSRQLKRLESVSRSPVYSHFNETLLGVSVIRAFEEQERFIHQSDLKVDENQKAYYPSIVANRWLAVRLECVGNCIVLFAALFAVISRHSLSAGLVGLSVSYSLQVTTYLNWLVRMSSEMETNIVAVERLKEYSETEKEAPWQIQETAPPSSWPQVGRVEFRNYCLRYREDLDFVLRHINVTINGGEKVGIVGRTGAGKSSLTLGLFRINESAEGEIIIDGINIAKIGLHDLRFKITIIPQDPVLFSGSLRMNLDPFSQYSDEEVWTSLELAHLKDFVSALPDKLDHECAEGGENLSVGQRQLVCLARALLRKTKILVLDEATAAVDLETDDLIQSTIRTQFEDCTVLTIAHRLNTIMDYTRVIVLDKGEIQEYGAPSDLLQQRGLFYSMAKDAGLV

COc1cc(CCc2cn(Cc3ccccc3)c3nc(N)nc(C)c23)c(OC)c(OC)c1OC
IC50 [1]: 9 µM | Activity (NCI/ADR): Active | Activity [2]: Not Active | GI50 (MOLT-4): 3.96 µM | GI50 (RPMI-8226): 1.69 µM | GI50 (A549): 5.33 µM | GI50 (EKVX): 7.73 µM | GI50 (NCI-H322M): 6.92 µM | GI50 (NCI-H522): 6.05 µM | GI50 (HCC 2998): 5.89 µM | GI50 (KM12): 3.33 µM | GI50 (SW-620): 3.19 µM | GI50 (SF-268): 4.4 µM | GI50 (SF-539): 1.86 µM | GI50 (SNB-75): 2.25 µM | GI50 (U-251): 3.93 µM | GI50 (LOX IMVI): 5.29 µM | GI50 (SK-MEL-2): 5.09 µM | GI50 (SK-MEL-28): 4.05 µM | GI50 (SK-MEL-5): 1.46 µM | GI50 (OVCAR-3): 1.2 µM | GI50 (OVCAR-4): 8.83 µM | GI50 (OVCAR-5): 11.9 µM | GI50 (OVCAR-8): 4.71 µM | GI50 (A498): 2.25 µM | GI50 (TK-10): 7.62 µM | GI50 (UO-31): 5.37 µM | GI50 (MCF7 [3]): 1.05 µM | GI50 (NCI/ADR-RES): 2.02 µM | GI50 (MDA-MB-435): 0.34 µM | GI50 (T47D): 1.69 µM | IC50 [4]: 7 µM | IC50 (MCF7 [5]): 24 µM | Ratio IC50 (MCF7 [6]): 0.37
